# Compounds with a hit are over-represented: about 2.8% of the library has one in this group of screens.
# SR-BI DiI-HDL act: activators of SR-BI mediated DiI-HDL uptake, primary screen, ldlA[mSR-BI] CHO cells, DiI fluorescence; hit rate 0.096% among 320,000; activation, % at 12.5 µM; AID 504775, 2011; 3 h; 100 = double the neutral-control signal;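 active = mean replicate activation of at least 60% and every replicate at or above 60%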;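 also: 0% = median plate neutral-control signal and 100% = twice that signal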
#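 System: LDL receptor-deficient CHO ldlA cells overexpressing murine SR-BI | Timing: 3 h uptake period with compound, 37 °C | Medium: HEPES-buffered (25 mM, pH 7.4) F12 plus 0.5% BSA | Dosing: Single-point compound dose | Signal: Bottom-read fluorescence, 550/595 nm | Read-out: Retained DiI signal reflecting DiI-HDL uptake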
# CAL PDZ FP-1: untagged CAL PDZ binding inhibitors, primary screen, biochemical, fluorescence polarization, HTS; hit rate 0.92% among 300,000; AID 602252, 2012; inhibition, % at 24.9 µM; Golgi-associated PDZ and coiled-coil motif-containing protein (Homo sapiens), Q9HD26; purified CAL PDZ, TMR-peptide fluorescence polarization, 1 h;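 active = mean inhibition of at least 30% with at least half of replicates also reaching 30%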;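 also: 0% = DMSO neutral control and 100% = excess unlabeled competitor peptide PRC23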
# dFosB activator: activators of delta FosB homodimer, primary screen, biochemical, fluorescence polarization, TAMRA-CDK5 oligo, single point; hit rate 0.99% among 340,000; AID 493131, 2011; purified delta FosB; percent of positive-control signal above neutral wells; activation, % at 25 µM;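 active = mean activation above about 17%, with every replicate also reaching it, limit read from the data, passing the limit was not always enough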
# SR-BI DiI inh: inhibitors of SR-BI mediated HDL lipid uptake, primary screen, ldlA[mSR-BI] cells, fluorescence, single point; ldlA[mSR-BI] CHO cells, DiI-HDL uptake fluorescence, 3 h; hit rate 0.96% among 320,000; AID 488896, 2010; Scavenger receptor class B member 1 (Mus musculus), Q61009; inhibition, % at 12.5 µM;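 active = mean replicate inhibition of at least 70% and a set share of replicates each scoring 70 or more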;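 also: 0% = median of neutral control wells and 100% = median of positive control wells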
# Target sequence (Q61009 whole entry, looked up): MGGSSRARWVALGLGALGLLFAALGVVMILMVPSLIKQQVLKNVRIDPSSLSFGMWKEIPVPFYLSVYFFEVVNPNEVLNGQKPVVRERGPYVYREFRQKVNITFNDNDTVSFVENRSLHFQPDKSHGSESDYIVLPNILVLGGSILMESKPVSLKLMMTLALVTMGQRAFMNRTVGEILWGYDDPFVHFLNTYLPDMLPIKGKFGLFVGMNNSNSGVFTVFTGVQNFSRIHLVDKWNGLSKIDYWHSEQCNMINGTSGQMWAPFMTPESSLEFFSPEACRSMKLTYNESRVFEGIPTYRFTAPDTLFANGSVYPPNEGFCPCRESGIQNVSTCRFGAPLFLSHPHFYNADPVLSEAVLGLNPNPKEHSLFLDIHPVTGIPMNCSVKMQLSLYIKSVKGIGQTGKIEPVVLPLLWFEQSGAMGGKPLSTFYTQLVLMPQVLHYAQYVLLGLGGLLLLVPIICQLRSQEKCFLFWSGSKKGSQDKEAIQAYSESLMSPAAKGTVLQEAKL
# CAL PDZ FP-2: CAL PDZ peptide-binding inhibitors, primary screen, biochemical, fluorescence polarization, Cer-tagged CAL PDZ, HTS. purified CAL PDZ, TMR-peptide fluorescence polarization, 1 h. AID 504414, 2011. hit rate 0.02% among 330,000. inhibition, % at 20 µM. Golgi-associated PDZ and coiled-coil motif-containing protein (Homo sapiens), Q9HD26;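 active = highest replicate inhibition of at least 40%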;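 also: plate controls were DMSO neutral control wells for no effect and unlabeled competitor peptide control wells for full effect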
#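 material = purified tagged CAL PDZ domain construct (CerCALP) | compound dosing = 20 µM, one dose | times = 1 h at RT | measured by = fluorescence polarization from S- and P-plane intensities, G-factor corrected | read-out = inhibition from polarization loss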
# Numbers without * were called inactive; . = not tested or not shown.
SMILES,SR-BI DiI-HDL act,CAL PDZ FP-1,dFosB activator,SR-BI DiI inh,CAL PDZ FP-2
CCC(CC)C(=O)NCCc1ccc(OC)c(OC)c1,23,60*,-3,-23,0
O=C(Nc1ccc2oc(=O)ccc2c1)c1ccccc1[N+](=O)[O-],-3,-14,-1,3,-1
C=CCNC(=O)NC(=O)c1csc([N+](=O)[O-])c1,17,4,-11,-17,-1
CC(=O)c1ccc(N2CCN(S(=O)(=O)c3ccc4c(c3)CC(C)N4C(=O)C3CC3)CC2)cc1 (stereo not drawn),2,72*,-8,-2,0
Cc1ccc(CNC(=O)CCCn2nc(C)n3ccnc3c2=O)cc1,16,0,1,-16,0
C#CCOCCOCCOCCNc1nc(N2CCN(C(=O)[C@H](CCCCN)n3cc([C@@H](N)CC(C)C)nn3)CC2)nc(N2CCN(C(=O)[C@H](Cc3cc4ccccc4[nH]3)n3cc([C@@H](N)Cc4ccc(O)cc4)nn3)CC2)n1,34,-2,59*,-34,0
CN(c1ccc(OCC(=O)OCC(=O)Nc2ccc(OC(F)F)cc2)cc1)S(=O)(=O)c1cccs1,-8,-8,4,8,-1
COC(=O)c1ccc2c(=O)n(Cc3ccc(C(=O)NCCCN4CCC(C)CC4)cc3)c(=S)[nH]c2c1,-49,-7,1,49,-3
COc1ccc(-c2cn3ccccc3n2)cc1[N+](=O)[O-],-8,-2,-8,8,-1
CCOC(=O)C1=C(C)NC(C)=C(C(=O)OCC)C1c1ccc(C)o1,15,74*,-2,-15,-1
CCCCn1c(N)c(N(CC(C)C)C(=O)c2cccc(S(=O)(=O)N3CCCCC3)c2)c(=O)[nH]c1=O,26,0,6,-26,-2
Cc1ccc(-c2c(C)cc3oc(=O)cc(-c4ccccc4)c3c2C)cc1,-78,-5,6,78*,-1
COc1ccccc1C(=O)NC(CCSC)C(=O)Nc1ccc(C)c(S(=O)(=O)N2CCOCC2)c1 (stereo not drawn),-23,.,-12,23,-1
O=C(Nc1ccc(C(=O)NCc2ccc(F)cc2)cc1)C1=CSCCO1,-18,2,9,18,0
COc1ccc(CNC(=O)[C@H](C)NC(=O)C2CCN(C(=O)[C@@H](N)Cc3ccccc3)CC2)cc1,5,2,-3,-5,1
Cc1ccc(-c2nc(N)sc2C)cc1,.,0,-4,.,0
Cc1nnsc1C(=O)N1CCC(CO)(Cc2ccccc2Cl)CC1,.,-1,-4,.,-1
COC(=O)C1=C(O)/C(=C\c2ccc(OCC(=O)Nc3ccccc3OC)cc2)N=C1C,2,73*,0,-2,0
O=c1[nH]c2ccccc2cc1CN(CC1CCCO1)S(=O)(=O)c1ccccc1 (stereo not drawn),26,66*,-16,-26,0
CCCOc1ccccc1C(=O)N(Cc1ccc(C)o1)C1CCS(=O)(=O)C1 (stereo not drawn),4,-1,2,-4,-3
O=C(Nc1ccnn1C1CCN(CC2CC=CCC2)CC1)c1ccccc1Cl (stereo not drawn),15,51*,-5,-15,1
COC(=O)c1cc(OC)c(OC)cc1NC(=O)c1cccc(C)c1,-81,-2,-2,81*,-3
CC1CCCCN1C(=O)COc1ccc(F)cc1 (stereo not drawn),3,44*,-3,-3,-1
COc1ccc(OCCSc2nnc(C(C)NC(=O)c3ccccc3F)n2C)cc1 (stereo not drawn),-11,107*,-6,11,-1
COc1cc(CCC(=O)OCC(=O)N(CC(C)C)C2CCS(=O)(=O)C2)cc(OC)c1OC (stereo not drawn),-2,-3,-6,2,-2
SMILES,SR-BI DiI-HDL act,CAL PDZ FP-1,dFosB activator,SR-BI DiI inh,CAL PDZ FP-2
Cc1nc2c(C)cccn2c(=O)c1NC(=O)c1cccc2ccccc12,22,1,-1,-22,-3
COc1ccc(-c2csc(NC(=O)c3ccccc3NS(=O)(=O)c3ccc(C)cc3)n2)cc1,-93,-6,-9,93*,0
O=C(NNC(=O)c1cc(-c2ccncc2)nc2ccccc12)c1ccccc1O,-94,2,-15,94*,-3
COC(=O)c1ccc(/C=C/c2c(-c3ccc(OC)cc3)oc3ccccc23)cc1,5,-1,-4,-5,-3
Cc1oc(-c2ccccc2)cc1C(=O)Nc1ccccc1,.,0,-2,90*,-2
COc1ccc(NC(=O)CC(C)NCCCN2CCCC2=O)cc1 (stereo not drawn),8,-2,-5,-8,1
NC(=O)CC(NC(=O)Cc1cccc2ccccc12)c1ccc(NCc2ccccn2)c([N+](=O)[O-])c1 (stereo not drawn),12,32*,-4,-12,0
CN1CCN(NC(=O)c2c(-c3ccccc3)sc3ccccc23)CC1,31,-2,-6,-31,1
Cc1ccc(NS(=O)(=O)c2cc(NC(=O)c3cc4c(s3)CCCC4)ccc2C)c(C)c1,-83,-4,2,83*,-2
Cn1cc(C(=O)C(=O)N2CCCc3ccccc32)c2ccccc21,-33,34*,-6,33,-4
COc1cc(NC(=O)C2CCCCC2)c(OC)cc1NC(=O)c1ccccc1,-38,-1,-15,38,-2
CN(Cc1ccn[nH]1)C(=O)C1CCC(=O)N(Cc2cccc(C(F)(F)F)c2)C1 (stereo not drawn),4,-4,0,-4,-1
COC(=O)c1[nH]c2ccccc2c1NC(=O)c1c(F)cccc1F,-15,-2,-12,15,0
COc1ccc(C(=O)Nc2oc(-c3ccccc3)c(-c3ccccc3)c2C#N)cc1,-83,-1,-7,83*,-1
O=Cc1ccc(C(=O)OCC(=O)NC(=O)Nc2ccccc2F)cc1,7,-5,-15,-7,2
O=C1CN(c2ccccc2)C(=S)N1C(=O)c1ccc(Br)cc1,-42,-1,-2,42,0
Cc1cccc(NS(=O)(=O)c2cccc(C(=O)N3CCN(C/C=C/c4ccccc4)CC3)c2)c1,-50,-4,-20,50,0
Cc1cc(=O)oc2c(C)c(OC(C)C(=O)NCc3ccccn3)ccc12 (stereo not drawn),-19,-2,-12,19,0
O=C(N/N=C/c1cc2c3c(c1O)CCCN3CCC2)c1ccccc1O,-140,11,-9,140*,-1
O=C(CCCCn1c(=O)[nH]c2ccccc2c1=O)NCCC1=CCCCC1,-22,83*,-3,22,-1
COc1ccc(OCc2nnc(SCC(=O)Nc3ccccc3C#N)o2)cc1,5,54*,-5,-5,0
